Data reported in ChEMBL document CHEMBL4732257, “The optimization and characterization of functionalized sulfonamides derived from sulfaphenazole against Mycobacterium tuberculosis with reduced CYP 2C9 inhibition” (Bioorg Med Chem Lett, 2021).
≈ marks a conversion by molar mass, not a printed value.

Experiments:
[1] = tested on: Mycobacterium tuberculosis; assay: Antimycobacterial activity against Mycobacterium tuberculosis H37Rv assessed as bacterial growth inhibition; assay type: functional
[2] = target: CYP2C9 (Homo sapiens, UniProt P11712); assay: Inhibition of CYP2C9 (unknown origin) at 0.5 uM relative to control; assay type: ADME
Chain of CYP2C9 (P11712 whole entry): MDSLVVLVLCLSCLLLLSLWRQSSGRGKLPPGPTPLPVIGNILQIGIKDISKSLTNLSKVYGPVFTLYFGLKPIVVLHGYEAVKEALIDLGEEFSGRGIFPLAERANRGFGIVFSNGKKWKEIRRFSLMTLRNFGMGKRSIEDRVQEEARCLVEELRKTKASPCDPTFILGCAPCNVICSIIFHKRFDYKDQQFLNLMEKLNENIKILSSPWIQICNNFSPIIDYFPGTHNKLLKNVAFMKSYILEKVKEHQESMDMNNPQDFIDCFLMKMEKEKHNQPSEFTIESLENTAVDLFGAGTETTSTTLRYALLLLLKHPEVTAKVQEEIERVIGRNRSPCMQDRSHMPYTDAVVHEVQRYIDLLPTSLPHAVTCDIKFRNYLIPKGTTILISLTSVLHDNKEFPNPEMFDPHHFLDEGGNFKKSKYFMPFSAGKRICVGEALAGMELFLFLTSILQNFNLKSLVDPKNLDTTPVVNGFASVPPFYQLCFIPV

[3] = tested on: Vero; assay: Cytotoxicity against African green monkey Vero cells assessed as reduction in cell viability; assay type: cell-based; settings: Chlorocebus sabaeus
Summary of the method: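 Vero cells exposed to the compounds; IC50 taken as the concentration inhibiting 50% of cell growth relative to an untreated control.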

[4] = target: Cytochrome P450 2C9 (Homo sapiens, UniProt P11712); assay: Inhibition of CYP2C9 (unknown origin); assay type: ADME
Chain of Cytochrome P450 2C9 (P11712 whole entry): as above

| SMILES | MIC90 [1] | further results |
| --- | --- | --- |
| Nc1ccc(S(=O)(=O)Nc2nc3ccccc3o2)cc1 | > 32 µg/mL | – |
| CN(c1ccnn1-c1ccccc1)S(=O)(=O)c1ccc(N)cc1 | > 32 µg/mL | – |
| Cc1ccc(-c2ccc(-n3nccc3NS(=O)(=O)c3ccc(N)cc3)cc2)cc1 | 31 µg/mL (≈ 76.7 µM) | inhibition at 0.5 µM [2]: 2.2% |
| Nc1ccc(S(=O)(=O)Nc2ccc3cnn(-c4ccccc4)c3c2)cc1 | > 32 µg/mL | – |
| Nc1ccc(S(=O)(=O)Nc2nc3ccccc3s2)cc1 | 14.3 µg/mL (≈ 46.7 µM) | inhibition at 0.5 µM [2]: 4.8% |
| Nc1ccc(S(=O)(=O)Nc2ccnn2-c2ccc([N+](=O)[O-])cc2)cc1 | 10.3 µg/mL (≈ 28.7 µM) | – |
| Nc1ccc(S(=O)(=O)Nc2cc(-c3ccccc3)nn2-c2ccccc2)cc1 | > 32 µg/mL | – |
| Nc1ccc(S(=O)(=O)Nc2ccc3scnc3c2)cc1 | > 32 µg/mL | – |
| CNc1ccc(S(=O)(=O)Nc2ccnn2-c2ccccc2)cc1 | > 32 µg/mL | – |
| CC(C)(C)c1cc(NS(=O)(=O)c2ccc(N)cc2)n(-c2ccccc2)n1 | > 32 µg/mL | – |
| Cc1ccc(C)c(-n2nccc2NS(=O)(=O)c2ccc(N)cc2)c1 | > 32 µg/mL | – |
| Nc1ccc(S(=O)(=O)Nc2ccnn2-c2ccc(C(F)(F)F)cc2)cc1 | > 32 µg/mL | – |
| O=C(c1ccc(S(=O)(=O)Nc2ccnn2-c2ccccc2)cc1)N1CCNCC1 | > 32 µg/mL | – |
| Nc1ccc(S(=O)(=O)Nc2nc3ccc(-c4ccccc4)cc3s2)cc1 | > 32 µg/mL | – |
| Nc1ccc(S(=O)(=O)Nc2ccnn2-c2ccc(-c3ccccc3)cc2)cc1 | > 32 µg/mL | – |
| O=C(c1ccc(S(=O)(=O)Nc2ccnn2-c2ccccc2)cc1)N1CCCCC1 | 30.1 µg/mL (≈ 73.4 µM) | inhibition at 0.5 µM [2]: 0.2% |
| COc1ccc(-c2ccc(-n3nccc3NS(=O)(=O)c3ccc(N)cc3)cc2)cc1 | > 32 µg/mL | – |
| COc1ccc(-c2ccc3nc(NS(=O)(=O)c4ccc(N)cc4)sc3c2)cc1 | > 32 µg/mL | – |
| O=S(=O)(Nc1ccnn1-c1ccccc1)c1ccc(N2CCCCC2)cc1 | > 32 µg/mL | – |
| CC(=O)Nc1ccc(S(=O)(=O)Nc2ccnn2-c2ccccc2)cc1 | > 32 µg/mL | – |

| SMILES | MIC90 [1] | further results |
| --- | --- | --- |
| Nc1ccc(S(=O)(=O)Nc2ccnn2Cc2ccccc2)cc1 | > 32 µg/mL | – |
| Nc1ccc(S(=O)(=O)Nc2ccnn2-c2ccccc2)cc1F | > 32 µg/mL | – |
| Cc1cccc(-n2nccc2NS(=O)(=O)c2ccc(N)cc2)c1 | 12.2 µg/mL (≈ 37.2 µM) | – |
| Nc1cccc(S(=O)(=O)Nc2ccnn2-c2ccccc2)c1 | > 32 µg/mL | – |
| Nc1ccc(S(=O)(=O)Nc2ccnn2C2CCCCC2)cc1 | > 32 µg/mL | – |
| COc1ccc(-n2nccc2NS(=O)(=O)c2ccc(N)cc2)cc1 | 5.69 µg/mL (≈ 16.5 µM) | IC50 [3]: > 64 µg/mL; IC50 [4]: 11.5 µM; inhibition at 0.5 µM [2]: 9.1% |
| Nc1ccc(S(=O)(=O)Nc2ccnn2-c2ccc(F)cc2)cc1 | 6.88 µg/mL (≈ 20.7 µM) | IC50 [3]: > 64 µg/mL; inhibition at 0.5 µM [2]: 45.7% |
| O=C(c1ccc(S(=O)(=O)Nc2ccnn2-c2ccccc2)cc1)N1CCSCC1 | > 32 µg/mL | – |
| COc1cc(N)ccc1S(=O)(=O)Nc1ccnn1-c1ccccc1 | > 32 µg/mL | – |
| Nc1ccc(S(=O)(=O)Nc2ccnn2-c2cccc(F)c2)cc1 | 7.93 µg/mL (≈ 23.9 µM) | – |
| Nc1ccc(-c2ccc(S(=O)(=O)Nc3ccnn3-c3ccccc3)cc2)cc1 | > 32 µg/mL | – |
| CCc1cc(NS(=O)(=O)c2ccc(N)cc2)n(-c2ccccc2)n1 | > 32 µg/mL | – |
| Nc1ccc(S(=O)(=O)Nc2sccc2-c2ccccc2)cc1 | > 32 µg/mL | – |
| Cc1ccc(-n2nccc2NS(=O)(=O)c2ccc(N)cc2)cc1 | 7.33 µg/mL (≈ 22.3 µM) | IC50 [3]: > 64 µg/mL; inhibition at 0.5 µM [2]: 52.3% |
| Nc1ccc(S(=O)(=O)Nc2ccnn2-c2ccc(Br)cc2)cc1 | 14.5 µg/mL (≈ 37 µM) | – |
| Nc1ccc(S(=O)(=O)Nc2ccnn2C2CCCC2)cc1 | > 32 µg/mL | – |
| NNC(=O)c1ccncc1 [ISONIAZID] | 0.02 µg/mL (≈ 0.146 µM) | – |
| Nc1ccc(S(=O)(=O)Nc2ccnn2-c2ccccc2)cc1 [SULFAPHENAZOLE] | 5.51 µg/mL (≈ 17.5 µM) | IC50 [3]: > 64 µg/mL; inhibition at 0.5 µM [2]: 48.3% |
| Cc1cc(NS(=O)(=O)c2ccc(N)cc2)n(-c2ccccc2)n1 [SULFAZAMET] | 15.4 µg/mL (≈ 46.8 µM) | inhibition at 0.5 µM [2]: 45% |
